From ChEMBL document CHEMBL3392957, “The discovery of 1,2,3,9b-tetrahydro-5H-imidazo[2,1-a]isoindol-5-ones as a new class of respiratory syncytial virus (RSV) fusion inhibitors. Part 1” (Bioorg Med Chem Lett, 2015) come the findings set out here.

Each structure is given as a SMILES string. pEC50: −log10 of the molar value. ≈ marks a conversion by molar mass, not a printed value.

Data set [1] concerns Respiratory syncytial virus. Nature of the data set: Antiviral activity against Respiratory syncytial virus B1 infected in human Hep2 cells assessed as inhibition of virus-induced cytopathicity after 5 days by MTT assay. In kind it is functional, organism-based. Particulars: B1, HEp-2, 120 h. Put shortly: (§1)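 HEp2 cells (1.0 × 10⁴/well) infected at low moi (e.g. RSV A2 at moi 0.01) and added to serially diluted compound; 5 days at 37 °C, 5% CO₂. CPE read by MTT (1 mg/ml, 2 h, 37 °C), isopropanol, absorbance 540 nm; EC₅₀ by non-linear regression. SD given where n > 2.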
(In general: Cytopathic effects are the visible damage that an infection or toxin causes in cultured cells.)

For data set [2], the system named is Respiratory syncytial virus. Put plainly: Antiviral activity against wild-type Respiratory syncytial virus A Long infected in human Hep2 cells assessed as inhibition of virus-induced cytopathicity after 5 days by MTT assay. In kind it is functional, organism-based. The conditions noted are these: HEp-2, 120 h. Put shortly: as §1
In data set [3] the test system is Respiratory syncytial virus. Put plainly: Antiviral activity against Respiratory syncytial virus A2 infected in human Hep2 cells assessed as inhibition of virus-induced cytopathicity after 5 days by MTT assay. The conditions noted are these: A2, HEp-2, 120 h. The format is functional, organism-based. Put shortly: as §1
Data set [4] in a line: Cytotoxicity against human Hep2 cells after 5 days by MTT assay. In kind it is cell-based, HEp-2. Put shortly:
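Uninfected HEp2 cells (1.0 × 10⁴/well) with serially diluted compound, 5 days at 37 °C in 5% CO₂; viability by MTT (1 mg/ml, 2 h), isopropanol, absorbance 540 nm; CC₅₀ by non-linear regression.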
(In general: Tetrazolium assays rely on reduction of a dye to a coloured formazan, in cell work by metabolically active cells.)

Data set [5] concerns Respiratory syncytial virus. Nature of the data set: Antiviral activity against Respiratory syncytial virus A2 infected in human Hep2 cells assessed as inhibition of virus-induced cytopathicity after 5 days by MTT assay relative to alpha-1-acid glycoprotein. The format is functional, HEp-2. Put shortly: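 RSV A2 CPE assay in HEp2 cells (moi 0.01, 5 days, 37 °C, MTT read-out at 540 nm) run with alpha-1-acid glycoprotein at 1.5 mg/mL; result expressed as fold shift in EC₅₀ versus the assay without AAG.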

Data set [6] in a line: Kinetic solubility of the compound at pH 2 by nephelometry. The format is physicochemical. Particulars: buffer, read-out: Kinetic_solubility. The procedure, abridged: (§2)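 Kinetic solubility by nephelometry, at pH 2 and pH 6.5; reported as a range in μg/mL.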
A short description of data set [7]: Kinetic solubility of the compound at pH 6.5 by nephelometry. In kind it is physicochemical. Particulars: buffer, read-out: Kinetic_solubility. The procedure, abridged:
as §2

The nature of data set [8]: Lipophilicity, log D of the compound in octanol saturated mobile phase at pH 7.4 by chromatographic method. In kind it is physicochemical. The procedure, abridged: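 Effective logD determined chromatographically on a SUPELCOSIL LC-ABZ column with octanol-saturated mobile phase, pH 7.4.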
Data set [9] relates to Respiratory syncytial virus. Put plainly: Selectivity ratio of EC50 for Respiratory syncytial virus A Long harboring F protein D489 mutant infected in human Hep2 cells to EC50 for wild-type Respiratory syncytial virus A Long infected in human Hep2 cells. The format is functional, HEp-2. The procedure, abridged:
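CPE assay: HEp2 cells (1.0 × 10⁴/well) infected at low moi with RSV A Long, either F-protein D489Y mutant or wild type, and added to serially diluted compound. Incubated 5 days at 37 °C, 5% CO₂. MTT (1 mg/ml) added for 2 h, then isopropanol, and absorbance read at 540 nm. EC50 by non-linear regression. Ratio is mutant EC50 over wild-type EC50.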

A short description of data set [10]: Plasma protein binding in rat. In kind it is ADME, cell-free. The conditions noted are these: read-out: PPB (converted).
Data set [11] can be described thus: Elimination half life in Sprague-Dawley rat at 1.4 mg/kg, iv. The format is ADME, organism-based. Details: dose 1.4 mg/kg, route intravenous. The conditions noted are these: in vivo, read-out: beta t1/2 (converted).
Data set [12] is described as follows: Total clearance in Sprague-Dawley rat at 1.4 mg/kg, iv. The format is ADME, organism-based. Details: dose 1.4 mg/kg, route intravenous. The conditions noted are these: in vivo.
Data set [13] in a line: Apparent volume of distribution in Sprague-Dawley rat at 1.4 mg/kg, iv. The format is ADME, organism-based. Details: dose 1.4 mg/kg, route intravenous. The conditions noted are these: in vivo, read-out: Vz.
Data set [14] can be described thus: Cmax in Sprague-Dawley rat at 22 mg/kg, po as suspension with hydroxypropylmethylcellulose. In kind it is ADME, organism-based. Also noted: dose 22 mg/kg, route oral. Particulars: in vivo.
Data set [15] can be described thus: Elimination half life in Sprague-Dawley rat at 22 mg/kg, po as suspension with hydroxypropylmethylcellulose. The format is ADME, organism-based. The conditions noted are these: in vivo, read-out: beta t1/2 (converted). Details: dose 22 mg/kg, route oral.
Data set [16] can be described thus: Oral bioavailability in Sprague-Dawley rat at 22 mg/kg as suspension with hydroxypropylmethylcellulose. The conditions noted are these: in vivo. In kind it is ADME, organism-based.
In data set [17] the test system is Respiratory syncytial virus. Put plainly: Selectivity ratio of EC50 for Respiratory syncytial virus A Long harboring F protein D489Y mutant infected in human Hep2 cells to EC50 for wild-type Respiratory syncytial virus A Long infected in human Hep2 cells.
Data set [18] in a line: Cmax in Sprague-Dawley rat at 19 mg/kg, po as suspension with hydroxypropylmethylcellulose. The format is ADME, organism-based. Also noted: dose 19 mg/kg, route oral. The conditions noted are these: in vivo. Put shortly: (§3)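 Male Sprague-Dawley rats, n = 2, given a single oral dose. Plasma pharmacokinetics were analysed for Cmax (µM), terminal half-life (hr) and oral bioavailability F (%). The oral bioavailability estimate draws on a separate intravenous arm, also with n = 2 rats.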

A short description of data set [19]: Elimination half life in Sprague-Dawley rat at 19 mg/kg, po as suspension with hydroxypropylmethylcellulose. The format is ADME, organism-based. Details: dose 19 mg/kg, route oral. The conditions noted are these: in vivo, read-out: beta t1/2. Put shortly: as §3
The nature of data set [20]: Oral bioavailability in Sprague-Dawley rat at 19 mg/kg as suspension with hydroxypropylmethylcellulose. In kind it is ADME, organism-based. The conditions noted are these: in vivo. The procedure, abridged:
as §3

Data set [21] in a line: Total clearance in Sprague-Dawley rat at 2.0 mg/kg, iv in 0.1 M capsitol and 10 to 12.5 % DMSO. The conditions noted are these: in vivo.
The nature of data set [22]: Elimination half life in Sprague-Dawley rat at 2.0 mg/kg, iv in 0.1 M capsitol and 10 to 12.5 % DMSO. Particulars: in vivo, read-out: beta t1/2.
Data set [23] can be described thus: Apparent volume of distribution in Sprague-Dawley rat at 2.0 mg/kg, iv in 0.1 M capsitol and 10 to 12.5 % DMSO. The conditions noted are these: in vivo, read-out: Vz.
Data set [24] can be described thus: Oral bioavailability in Sprague-Dawley rat at 19 mg/kg as suspension with carboxymethylcellulose. In kind it is ADME, organism-based. The conditions noted are these: in vivo, 20 mg/kg, in the assay text read “20 mg/kg” for “19 mg/kg”. The procedure, abridged: as §3
A short description of data set [25]: Cmax in Sprague-Dawley rat at 20 mg/kg, po as suspension with carboxymethylcellulose. Particulars: in vivo.
A short description of data set [26]: Total clearance in Sprague-Dawley rat at 2.0 mg/kg, iv as solution in 5% glucose and 10% DMSO. Particulars: in vivo.
The nature of data set [27]: Elimination half life in Sprague-Dawley rat at 2.0 mg/kg, iv as solution in 5% glucose and 10% DMSO. Particulars: in vivo, read-out: beta t1/2 (converted).
The nature of data set [28]: Elimination half life in Sprague-Dawley rat at 20 mg/kg, po as suspension with carboxymethylcellulose. Particulars: in vivo, read-out: beta t1/2 (converted).
The nature of data set [29]: Apparent volume of distribution in Sprague-Dawley rat at 2.0 mg/kg, iv as solution in 5% glucose and 10% DMSO. Particulars: in vivo, read-out: Vz.

For orientation: pEC50 means −log10 of the EC50, conventionally taken in molar units. In general, CC50 refers to the concentration giving 50% cytotoxicity. The term chromatographic logD denotes a lipophilicity value derived from retention on a column. One may read the Cmax as the maximum level reached in the sampled fluid or tissue. Broadly, the bioavailability is dose-corrected exposure relative to a reference, in per cent. Low readings indicate little systemic uptake, high ones much systemic uptake. Take `O=C(c1ccc(F)cc1)N1CCN2C(=O)c3ccccc3C12c1ccc(Cl)cc1` (racemic): the pEC50 in data set [1] was 6.12; in data set [2] it was 6.59; in data set [3], 6.55. Moreover, the CC50 at 120 h in data set [4] is > 20000 nM. The “fold change (FC)” value in data set [5] is on record as 39. Besides, the solubility kinetic in [6] and in data set [7] was 6.3 µg/mL (≈ 15.5 µM) in each case. In [8], this molecule displayed a chromatographic logD of 4. The “Ratio EC50” value in [9] and in [17] was >76 in each case. In addition, the fraction unbound in [10] was 0.02. Besides, the results for the half-life in data set [11] and in data set [15] were 16 h and 17 h, respectively. Also, the clearance in data set [12] was found to be 2.1 mL/min/kg. Besides, in data set [13], the Vd was found to be 2.7 L/kg. Besides, the Cmax in [14] was 2 µM. For the same molecule, the bioavailability in [16] turned out to be 15%.

Regarding `O=C(c1ccc(F)cc1)N1CCN2C(=O)c3ccncc3C12c1ccc(Cl)cc1` (racemic), the negative-log EC50 (pEC50) in data set [1] was 6.17; in data set [2], 6.66; in [3], 6.64. The half-maximal cytotoxic concentration (CC50) at 120 h in data set [4] is > 49000 nM. Further, in [5], the “fold change (FC)” value is listed as <10. In addition, the solubility kinetic was determined as 25 µg/mL (≈ 61.3 µM) in data set [6] and 12.5 µg/mL (≈ 30.6 µM) in data set [7]. Also, the chromatographic logD in [8] was determined as 2.8. In addition, the fraction unbound in [10] was 0.27. The same molecule yielded a peak concentration (Cmax) in data set [18] of 6.3 µM. Besides, the half-life in data set [19] and in data set [22] was > 24 h each time. The bioavailability in [20] was 28%. Moreover, the clearance in data set [21] was 2.7 mL/min/kg. Moreover, in [23], the Vd turned out to be 6 L/kg.

With `O=C(c1ccc(F)cc1)N1CCN2C(=O)c3cc[n+]([O-])cc3C12c1ccc(Cl)cc1` (racemic), the results for the pEC50 in data set [1], in data set [2] and in data set [3] were 6.04, 6.92 and 6.60, respectively. In addition, the CC50 at 120 h in data set [4] was > 47000 nM. Besides, the “fold change (FC)” value in [5] is given as <10. Also, the values for the solubility kinetic in data set [6] and in data set [7] were 50 µg/mL (≈ 118 µM) and 25 µg/mL (≈ 59 µM), respectively. The same molecule displayed a chromatographic logD in [8] of 2.3. In addition, the bioavailability in [24] turned out to be 89%. The peak level in [25] (Cmax) was 23 µM. The molecule also came in with a clearance in data set [26] of 2.4 mL/min/kg. Also, the half-life in data set [27] is 6.5 h; in data set [28] it was 5.6 h. For the same molecule, the Vd in [29] turned out to be 1.3 L/kg.
